Laboratory results: ChEMBL document CHEMBL4725360, “Optimization of Acetazolamide-Based Scaffold as Potent Inhibitors of Vancomycin-Resistant Enterococcus” (J Med Chem, 2020)
In brackets after ≈: the same amount, converted by molar mass. Activity calls are given as the source filed them. No cut-off for these calls is given here.

Key:
Enterococcus faecalis [1] = assay: Antibacterial activity against Enterococcus faecalis NR-31975 incubated for 18 to 20 hrs under aerobic condition by CLSI protocol based broth microdilution assay; type: functional, organism-based; settings: time hrs 18-20
In short: (§1)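 Broth microdilution per CLSI. Strains grown aerobically overnight on trypticase soy agar at 37 °C. Inoculum set to 0.5 McFarland, diluted in trypticase soy broth to about 5 × 10⁵ CFU/mL. Agents serially diluted, plates incubated aerobically at 37 °C for 18–20 h. MIC is the lowest concentration with no visible growth. Compound stocks 10 mg/mL in DMSO.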

Enterococcus faecium [2] = assay: Inhibition of carbonic anhydrase in Enterococcus faecium ATCC 700221 assessed as antibacterial activity incubated for 18 to 20 hrs in presence of 5% CO2 by CLSI protocol based broth microdilution assay; settings: time hrs 18-20
In short: (§2)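 CLSI broth microdilution: inoculum about 5 × 10⁵ CFU/mL in trypticase soy broth with serial dilutions of agents. Paired plates incubated at 37 °C for 18–20 h, one set in ambient air ("normal"), the other under 5% CO₂. MIC is the lowest concentration completely inhibiting visible growth.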

Enterococcus faecium [3] = assay: Inhibition of carbonic anhydrase in Enterococcus faecium ATCC 700221 assessed as antibacterial activity incubated for 18 to 20 hrs in presence of ambient air by CLSI protocol based broth microdilution assay; settings: time hrs 18-20; in short: as §2
Enterococcus faecalis [4] = assay: Antibacterial activity against Enterococcus faecalis NR-31970 incubated for 18 to 20 hrs under aerobic condition by CLSI protocol based broth microdilution assay; type: functional, organism-based; settings: time hrs 18-20; in short: as §1
Enterococcus faecium [5] = assay: Antibacterial activity against Enterococcus faecium HM965 incubated for 18 to 20 hrs under aerobic condition by CLSI protocol based broth microdilution assay; type: functional; settings: time hrs 18-20; in short: as §1
Enterococcus faecalis [6] = assay: Antibacterial activity against Enterococcus faecalis HM-335 incubated for 18 to 20 hrs under aerobic condition by CLSI protocol based broth microdilution assay; type: functional; settings: time hrs 18-20; in short: as §1
Enterococcus faecium [7] = assay: Antibacterial activity against Enterococcus faecium NR-32052 incubated for 18 to 20 hrs under aerobic condition by CLSI protocol based broth microdilution assay; type: functional; settings: time hrs 18-20; in short: as §1
Enterococcus faecium [8] = assay: Antibacterial activity against Enterococcus faecium NR-28978 incubated for 18 to 20 hrs under aerobic condition by CLSI protocol based broth microdilution assay; type: functional; settings: time hrs 18-20; in short: as §1
Enterococcus faecium [9] = assay: Antibacterial activity against Enterococcus faecium NR-31914 incubated for 18 to 20 hrs under aerobic condition by CLSI protocol based broth microdilution assay; type: functional; settings: time hrs 18-20; in short: as §1
Enterococcus faecium [10] = assay: Antibacterial activity against Enterococcus faecium NR-31903 incubated for 18 to 20 hrs under aerobic condition by CLSI protocol based broth microdilution assay; type: functional; settings: time hrs 18-20; in short: as §1
Enterococcus faecalis [11] = assay: Antibacterial activity against Enterococcus faecalis HM-334 incubated for 18 to 20 hrs under aerobic condition by CLSI protocol based broth microdilution assay; type: functional; settings: time hrs 18-20; in short: as §1
Enterococcus faecium [12] = assay: Antibacterial activity against Enterococcus faecium HM968 incubated for 18 to 20 hrs under aerobic condition by CLSI protocol based broth microdilution assay; type: functional; settings: time hrs 18-20; in short: as §1
Enterococcus faecium [13] = assay: Antibacterial activity against Enterococcus faecium NR-32065 incubated for 18 to 20 hrs under aerobic condition by CLSI protocol based broth microdilution assay; type: functional; settings: time hrs 18-20; in short: as §1
Enterococcus faecium [14] = assay: Antibacterial activity against Enterococcus faecium NR-31972 incubated for 18 to 20 hrs under aerobic condition by CLSI protocol based broth microdilution assay; type: functional; settings: time hrs 18-20; in short: as §1
Enterococcus faecium [15] = assay: Antibacterial activity against Enterococcus faecium NR-31971 incubated for 18 to 20 hrs under aerobic condition by CLSI protocol based broth microdilution assay; type: functional; settings: time hrs 18-20; in short: as §1
[16] = Cytotoxicity against human Caco2 cells incubated for 2 hrs by MTS assay; type: cell-based; settings: Caco-2 cells
In short: (§3)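 Caco-2 cells maintained in DMEM with 10% FBS, non-essential amino acids and penicillin-streptomycin at 37 °C, 5% CO₂. Compound exposure for 2 h in serum-free medium at several concentrations; DMSO-matched controls. Viability expressed relative to DMSO controls (mean ± SD), and CC₅₀ derived.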

Enterococcus faecium [17] = assay: Antibacterial activity against Enterococcus faecium NR-31916 incubated for 18 to 20 hrs under aerobic condition by CLSI protocol based broth microdilution assay; type: functional; settings: time hrs 18-20; in short: as §1
Caco-2 = assay: Cytotoxicity against human Caco2 cells at 128 ug/ml incubated for 2 hrs by MTS assay; type: cell-based; settings: caco-2, 2 h, dose 128 µg/ml; in short: as §3

| Compound | Activity (Enterococcus faecalis [1]) | inhibition (Enterococcus faecium [2]) | inhibition (Enterococcus faecium [3]) | Activity (Enterococcus faecalis [4]) | MIC (Enterococcus faecium [5]) | MIC (Enterococcus faecalis [6]) | MIC (Enterococcus faecium [7]) | MIC (Enterococcus faecium [8]) | MIC (Enterococcus faecium [9]) | MIC (Enterococcus faecium [10]) | MIC (Enterococcus faecalis [11]) | MIC (Enterococcus faecium [12]) | MIC (Enterococcus faecium [13]) | MIC (Enterococcus faecium [14]) | MIC (Enterococcus faecium [15]) | CC50 at 2 h [16] | MIC (Enterococcus faecium [17]) | Activity (Caco-2) |
| --- | --- | --- | --- | --- | --- | --- | --- | --- | --- | --- | --- | --- | --- | --- | --- | --- | --- | --- |
| NS(=O)(=O)c1nnc(NC(=O)C2CCC2)s1 | Active | inactive | Active | Active | 0.5 µg/mL (≈ 1.91 µM) | – | – | – | – | – | – | – | – | – | – | – | – | – |
| CC(C)(C)C(=O)Nc1nnc(S(N)(=O)=O)s1 | Active | – | – | Active | 0.25 µg/mL (≈ 0.946 µM) | 0.5 µg/mL (≈ 1.89 µM) | 0.5 µg/mL (≈ 1.89 µM) | 0.25 µg/mL (≈ 0.946 µM) | 0.5 µg/mL (≈ 1.89 µM) | 0.5 µg/mL (≈ 1.89 µM) | 0.5 µg/mL (≈ 1.89 µM) | 0.5 µg/mL (≈ 1.89 µM) | 0.25 µg/mL (≈ 0.946 µM) | 1 µg/mL (≈ 3.78 µM) | 0.5 µg/mL (≈ 1.89 µM) | > 128 µg/mL | 0.5 µg/mL (≈ 1.89 µM) | Non-Toxic |
| NS(=O)(=O)c1nnc(NC(=O)CN2CCCC2)s1 | – | inactive | Active | – | 1 µg/mL (≈ 3.43 µM) | – | – | – | – | – | – | – | – | – | – | – | – | – |
| CCC(=O)Nc1nnc(S(N)(=O)=O)s1 [PROPAZOLAMIDE] | – | inactive | Active | – | 1 µg/mL (≈ 4.23 µM) | – | – | – | – | – | – | – | – | – | – | – | – | – |
| NS(=O)(=O)c1nnc(NC(=O)CC2CCC2)s1 | – | – | – | – | 0.25 µg/mL (≈ 0.905 µM) | – | – | – | – | – | – | – | – | – | – | – | – | – |
| CCCCCCC(=O)Nc1nnc(S(N)(=O)=O)s1 | Active | inactive | Active | Active | 0.015 µg/mL (≈ 0.0513 µM) | 0.015 µg/mL (≈ 0.0513 µM) | 0.03 µg/mL (≈ 0.103 µM) | 0.06 µg/mL (≈ 0.205 µM) | 0.03 µg/mL (≈ 0.103 µM) | 0.03 µg/mL (≈ 0.103 µM) | 0.015 µg/mL (≈ 0.0513 µM) | 0.015 µg/mL (≈ 0.0513 µM) | 0.03 µg/mL (≈ 0.103 µM) | 0.03 µg/mL (≈ 0.103 µM) | 0.03 µg/mL (≈ 0.103 µM) | > 128 µg/mL | 0.06 µg/mL (≈ 0.205 µM) | Non-Toxic |
| CC(=O)Nc1ccc(S(N)(=O)=O)cc1 | – | – | – | – | > 64 µg/mL | – | – | – | – | – | – | – | – | – | – | – | – | – |
| NS(=O)(=O)c1nnc(NCc2ccccc2)s1 | – | – | – | – | > 64 µg/mL | – | – | – | – | – | – | – | – | – | – | – | – | – |
| NS(=O)(=O)c1nnc(NC(=O)CC2CCCC2)s1 | Active | inactive | Active | Active | 0.06 µg/mL (≈ 0.207 µM) | 0.03 µg/mL (≈ 0.103 µM) | 0.06 µg/mL (≈ 0.207 µM) | 0.125 µg/mL (≈ 0.43 µM) | 0.125 µg/mL (≈ 0.43 µM) | 0.125 µg/mL (≈ 0.43 µM) | 0.03 µg/mL (≈ 0.103 µM) | 0.06 µg/mL (≈ 0.207 µM) | 0.015 µg/mL (≈ 0.0517 µM) | 0.03 µg/mL (≈ 0.103 µM) | 0.06 µg/mL (≈ 0.207 µM) | > 128 µg/mL | 0.015 µg/mL (≈ 0.0517 µM) | Non-Toxic |
| NS(=O)(=O)c1nnc(NC(=O)CN2CCCCC2)s1 | – | – | – | – | 1 µg/mL (≈ 3.27 µM) | – | – | – | – | – | – | – | – | – | – | – | – | – |
| NS(=O)(=O)c1nnc(NC(=O)c2ccccc2)s1 | – | – | – | – | 2 µg/mL (≈ 7.03 µM) | – | – | – | – | – | – | – | – | – | – | – | – | – |
| NS(=O)(=O)c1nnc(NC(=O)CCc2ccccc2)s1 | – | inactive | Active | – | 0.06 µg/mL (≈ 0.192 µM) | 0.125 µg/mL (≈ 0.4 µM) | 0.5 µg/mL (≈ 1.6 µM) | 0.5 µg/mL (≈ 1.6 µM) | 0.25 µg/mL (≈ 0.8 µM) | 0.25 µg/mL (≈ 0.8 µM) | 0.015 µg/mL (≈ 0.048 µM) | 0.25 µg/mL (≈ 0.8 µM) | 0.125 µg/mL (≈ 0.4 µM) | 0.125 µg/mL (≈ 0.4 µM) | 0.125 µg/mL (≈ 0.4 µM) | > 128 µg/mL | 0.125 µg/mL (≈ 0.4 µM) | Non-Toxic |
| CC(C)C(=O)Nc1nnc(S(N)(=O)=O)s1 | – | inactive | Active | – | 1 µg/mL (≈ 4 µM) | – | – | – | – | – | – | – | – | – | – | – | – | – |
| NS(=O)(=O)c1nnc(NC(=O)C2CC2)s1 | Active | – | – | Active | 2 µg/mL (≈ 8.06 µM) | – | – | – | – | – | – | – | – | – | – | – | – | – |
| NS(=O)(=O)c1nnc(NC(=O)CC2CC2)s1 | – | inactive | Active | – | 0.25 µg/mL (≈ 0.953 µM) | 0.25 µg/mL (≈ 0.953 µM) | 0.25 µg/mL (≈ 0.953 µM) | 1 µg/mL (≈ 3.81 µM) | 0.5 µg/mL (≈ 1.91 µM) | 0.25 µg/mL (≈ 0.953 µM) | 0.5 µg/mL (≈ 1.91 µM) | 0.5 µg/mL (≈ 1.91 µM) | 0.25 µg/mL (≈ 0.953 µM) | 0.5 µg/mL (≈ 1.91 µM) | 0.5 µg/mL (≈ 1.91 µM) | > 128 µg/mL | 0.25 µg/mL (≈ 0.953 µM) | Non-Toxic |
